The source made the active and inactive calls. No cut-off for these calls is given here.
How the values were obtained:
Plasmodium falciparum [1] = experiment: Antimicrobial activity against wild type Plasmodium falciparum HB3 infected in erythrocytes assessed as growth inhibition after 72 hrs by SYBR Green I-based fluorescence assay; type: functional, organism-based; details: HB3, 72 h
Plasmodium falciparum [2] = experiment: Antimicrobial activity against leupeptin resistant-Plasmodium falciparum HB3-leuR1 mutant infected in erythrocytes assessed as growth inhibition after 72 hrs by SYBR Green I-based fluorescence assay; type: functional, organism-based; details: HB3-leuR1, 72 h
Method in brief: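 Sorbitol-synchronized cultures seeded at 0.2–0.5% parasitemia, 5% hematocrit in RPMI 1640/25 mM HEPES/2% serum/hypoxanthine. Incubated 72 h at 37°C in 5% O₂-5% CO₂. Freeze-thaw, then SYBR green I, 30 min dark, fluorescence 485/528 nm. Triplicate means with background subtracted (20 μM chloroquine-killed cultures). IC50 by nonlinear fit, three or more experiments.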

Plasmodium falciparum [3] = experiment: Antimicrobial activity against wild type Plasmodium falciparum HB3 infected in erythrocytes assessed as growth inhibition after 5 days by SYBR Green I-based fluorescence assay; details: HB3, 5 days
Plasmodium falciparum [4] = experiment: Antimicrobial activity against leupeptin resistant-Plasmodium falciparum HB3-leuR1 mutant infected in erythrocytes assessed as growth inhibition after 5 days by SYBR Green I-based fluorescence assay; details: HB3-leuR1, 5 days
[5] = molecular target: T1, Cysteine protease falcipain-3 (Plasmodium falciparum) (UniProt Q9NAW4); experiment: Inhibition of Cysteine protease falcipain-3 in Plasmodium falciparum HB3-leuR1 mutant infected erythrocytes assessed as slowing of substrate hydrolysis by Z-Phe-Arg-AMC substrate hydrolysis assay
T1 sequence (whole entry): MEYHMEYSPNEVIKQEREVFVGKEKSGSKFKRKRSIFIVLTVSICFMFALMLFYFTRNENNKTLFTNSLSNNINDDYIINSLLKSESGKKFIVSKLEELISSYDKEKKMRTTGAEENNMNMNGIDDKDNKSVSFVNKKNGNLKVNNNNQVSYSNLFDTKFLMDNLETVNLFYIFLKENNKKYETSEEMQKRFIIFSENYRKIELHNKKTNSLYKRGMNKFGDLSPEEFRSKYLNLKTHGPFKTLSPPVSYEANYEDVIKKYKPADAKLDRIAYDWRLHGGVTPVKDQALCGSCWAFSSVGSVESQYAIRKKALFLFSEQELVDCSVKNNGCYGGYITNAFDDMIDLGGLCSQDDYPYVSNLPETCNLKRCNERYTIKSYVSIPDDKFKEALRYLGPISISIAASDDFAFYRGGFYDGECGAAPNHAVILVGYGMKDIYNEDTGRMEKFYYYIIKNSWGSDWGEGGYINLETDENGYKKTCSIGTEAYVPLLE
Method in brief: (§1)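 Soluble extracts from trophozoite-infected erythrocytes enriched to 95–99% parasitemia (Percoll-sorbitol). Adjusted to 40 μg/ml protein in 0.1 M sodium acetate pH 5.5 with 10 mM DTT, with or without leupeptin. Prewarmed to 37°C; 50 μM Z-Phe-Arg-AMC added; fluorescence 353/442 nm read every 2 min. Rates by regression over 10–90 min, triplicate. K0.5 fit with Hill coefficient 1.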

Falcipain 2 [6] = molecular target: T2, Falcipain 2 (Plasmodium falciparum, UniProt Q9N6S8); experiment: Inhibition of Cysteine protease falcipain-2 in Plasmodium falciparum HB3 infected erythrocytes by Z-Phe-Arg-AMC substrate hydrolysis assay
T2 sequence (Q9N6S8 whole entry): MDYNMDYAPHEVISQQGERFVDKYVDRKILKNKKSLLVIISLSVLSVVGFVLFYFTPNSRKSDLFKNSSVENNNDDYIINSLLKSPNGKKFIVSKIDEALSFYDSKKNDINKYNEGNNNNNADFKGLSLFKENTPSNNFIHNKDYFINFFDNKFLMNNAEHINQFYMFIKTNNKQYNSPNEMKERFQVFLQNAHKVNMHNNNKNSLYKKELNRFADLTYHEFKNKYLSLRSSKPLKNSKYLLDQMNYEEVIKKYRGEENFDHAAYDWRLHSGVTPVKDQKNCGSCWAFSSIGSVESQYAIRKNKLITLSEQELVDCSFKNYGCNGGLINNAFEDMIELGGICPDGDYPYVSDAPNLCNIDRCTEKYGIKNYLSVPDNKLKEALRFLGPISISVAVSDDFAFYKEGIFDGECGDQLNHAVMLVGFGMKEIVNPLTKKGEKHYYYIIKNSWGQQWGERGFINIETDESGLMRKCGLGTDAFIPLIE
Method in brief: (§2)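 Soluble extracts came from trophozoite-infected cells enriched to 95–99% parasitemia. They were set at 40 μg/ml protein in 0.1 M sodium acetate pH 5.5 with 10 mM DTT and leupeptin, prewarmed to 37°C, then given 50 μM Z-Phe-Arg-AMC. Fluorescence (353/442 nm) was read every 2 min, with rates regressed over 10–90 min and triplicate means. K0.5 came from a 1:1 fit; n=4.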

Plasmodium falciparum [7] = experiment: Antimicrobial activity against leupeptin resistant-Plasmodium falciparum HB3-leuR1 mutant infected in erythrocytes assessed as growth inhibition after 72 hrs in presence of PSAC antagonist NPF1 by SYBR Green I-based fluorescence assay; type: functional, organism-based
Method in brief: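 SYBR green I growth assay for 72 h at 37°C using serial dilutions of several fixed molar ratios of leupeptin and NPF-1. IC50 of each agent interpolated for each ratio and plotted as an isobologram. Background subtracted using chloroquine-killed cultures.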

[8] = molecular target: T3, Cysteine protease falcipain-3 (Plasmodium falciparum, UniProt Q9NAW4); experiment: Inhibition of Cysteine protease falcipain-3 in Plasmodium falciparum HB3 infected erythrocytes by Z-Phe-Arg-AMC substrate hydrolysis assay; method in brief: as §2
T3 sequence (Q9NAW4 whole entry): T1 sequence (whole entry)

[9] = Inhibition of PSAC-mediated sorbitol uptake in erythrocytes infected with leupeptin resistant-Plasmodium falciparum HB3-leuR1 at 50 uM; type: cell-based
[10] = molecular target: T4, Falcipain 2 (Plasmodium falciparum) (UniProt Q9N6S8); experiment: Inhibition of Cysteine protease falcipain-2 in Plasmodium falciparum HB3-leuR1 mutant infected erythrocytes assessed as slowing of substrate hydrolysis by Z-Phe-Arg-AMC substrate hydrolysis assay; method in brief: as §1
T4 sequence (whole entry): T2 sequence (Q9N6S8 whole entry)

Plasmodium falciparum [11] = experiment: Reduction in formation of hemozoin crystals in leupeptin resistant-Plasmodium falciparum HB3-leuR1 mutant infected in erythrocytes at 100 uM for 6 hrs by transmission electron microscopy; type: functional, organism-based
Method in brief: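 Infected erythrocytes cultured with 100 μM leupeptin for 6 h. Fixed overnight at 4°C in 2.5% glutaraldehyde-4% paraformaldehyde in cacodylate pH 7.4. Postfixed in osmium tetroxide-ferricyanide, stained with uranyl acetate, embedded in Spurr's resin. Thin sections stained with uranyl acetate/lead citrate and imaged at 80 kV.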

Plasmodium falciparum [12] = experiment: Induction of parasite morphology changes in leupeptin resistant-Plasmodium falciparum HB3-leuR1 mutant infected in erythrocytes assessed as occurrence of enlarged digestive vacuoles by transmission electron microscopy; type: functional, organism-based
Plasmodium falciparum [13] = experiment: Reduction in formation of hemozoin crystals in wild type Plasmodium falciparum HB3 infected in erythrocytes at 100 uM for 6 hrs by transmission electron microscopy; type: functional, organism-based
Method in brief: (§3)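 For electron microscopy, infected erythrocytes were cultured with 100 μM leupeptin for 6 h. They were fixed overnight at 4°C in 2.5% glutaraldehyde/4% paraformaldehyde in 0.1 M cacodylate pH 7.4, postfixed in osmium tetroxide/ferricyanide and stained with uranyl acetate. Samples were Spurr-embedded, and thin sections were lead/uranyl stained and imaged at 80 kV.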

[14] = Activity of PSAS assessed as channel-mediated drug uptake measured by inhibition of papain-mediated substrate hydrolysis by Plasmodium falciparum HB3 infected erythrocyte cytosol harvested from cells incubated at 40 uM for 15 mins in presence og PSAC antagonist NPF1 by Z-Phe-Arg-AMC substrate hydrolysis assay; type: functional
Method in brief: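 Erythrocyte cytosol was released with 0.05% saponin, and 10⁸-cell equivalents were incubated with 150 ng/ml papain and 10 mM DTT at pH 5.5. Z-Phe-Arg-AMC (50 μM) hydrolysis was read every 2 min for 10 min, given as percent inhibition; four experiments.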

[15] = Inhibition of PSAC-mediated sorbitol uptake in erythrocytes infected with Plasmodium falciparum HB3 at 50 uM; type: cell-based
Method in brief: (§4)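 Percoll-sorbitol-enriched trophozoite-infected cells were washed in PBS, then suspended at 0.5% hematocrit in 280 mM sorbitol, 20 mM sodium HEPES and 0.1 mg/ml BSA, pH 7.4, with PSAC antagonists. Osmotic lysis kinetics gave half-times, and K0.5 was fitted by nonlinear least squares.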

[16] = molecular target: Cysteine protease falcipain-3 (Plasmodium falciparum, UniProt Q9NAW4); experiment: Inhibition of Cysteine protease falcipain-3 in Plasmodium falciparum HB3-leuR1 mutant infected erythrocytes by Z-Phe-Arg-AMC substrate hydrolysis assay; method in brief: as §1
Falcipain 2 [17] = molecular target: Falcipain 2 (Plasmodium falciparum, UniProt Q9N6S8); experiment: Inhibition of Cysteine protease falcipain-2 in Plasmodium falciparum HB3-leuR1 mutant infected erythrocytes by Z-Phe-Arg-AMC substrate hydrolysis assay; method in brief: as §1
[18] = Activity of PSAS assessed as channel-mediated drug uptake measured by inhibition of papain-mediated substrate hydrolysis by Plasmodium falciparum HB3 infected erythrocyte cytosol harvested from cells incubated at 40 uM for 15 mins by Z-Phe-Arg-AMC substrate hydrolysis assay
Method in brief: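 They were counted, then lysed at 20% hematocrit with 0.05% saponin. Cytosol from 10⁸ cells went into pH 5.5 acetate with 10 mM DTT and 150 ng/ml papain, then 50 μM Z-Phe-Arg-AMC. Rates came from 353/442 nm readings over 10 min; four experiments.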

[19] = Activity of PSAS assessed as channel-mediated drug uptake measured by inhibition of papain-mediated substrate hydrolysis by leupeptin resistant-Plasmodium falciparum HB3-leuR1 infected erythrocyte cytosol harvested from cells incubated at 40 uM for 15 mins by Z-Phe-Arg-AMC substrate hydrolysis assay
Plasmodium falciparum [20] = experiment: Reduction in hemozoin production in leupeptin resistant-Plasmodium falciparum HB3-leuR1 mutant infected in erythrocytes at 50 uM for 18 hrs by absorbance scan at 400 nm
Plasmodium falciparum [21] = experiment: Induction of parasite morphology changes in wild type Plasmodium falciparum HB3 infected in erythrocytes assessed as occurrence of enlarged digestive vacuoles by transmission electron microscopy; type: functional, organism-based; method in brief: as §3
Plasmodium falciparum [22] = experiment: Reduction in hemozoin production in wild type Plasmodium falciparum HB3 infected in erythrocytes at 50 uM for 18 hrs by absorbance scan at 400 nm
[23] = molecular target: T1, Cysteine protease falcipain-3 (Plasmodium falciparum); experiment: Inhibition of Cysteine protease falcipain-3 in Plasmodium falciparum HB3 infected erythrocytes assessed as slowing of substrate hydrolysis by Z-Phe-Arg-AMC substrate hydrolysis assay; method in brief: as §1
[24] = molecular target: T4, Falcipain 2 (Plasmodium falciparum); experiment: Inhibition of Cysteine protease falcipain-2 in Plasmodium falciparum HB3 infected erythrocytes assessed as slowing of substrate hydrolysis by Z-Phe-Arg-AMC substrate hydrolysis assay; method in brief: as §1
[25] = Inhibition of PSAC-mediated sorbitol uptake in erythrocytes infected with Plasmodium falciparum HB3 at 100 to 5000 uM by osmotic lysis half-time determination assay; type: cell-based; method in brief: as §4
[26] = Inhibition of PSAC-mediated sorbitol uptake in erythrocytes infected with leupeptin resistant-Plasmodium falciparum HB3-leuR1 by osmotic lysis half-time determination assay; type: cell-based
[27] = Inhibition of single PSAC in erythrocytes infected with Plasmodium falciparum HB3 at 100 to 5000 uM by cell attached patch clamp method; type: cell-based
Method in brief: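 Cell-attached patch-clamp recordings were made on trophozoite-stage infected erythrocytes. Bath and pipette solutions were symmetric: 1,000 mM choline chloride, 115 mM NaCl, 10 mM MgCl₂, 5 mM CaCl₂ and 20 mM sodium HEPES, pH 7.4.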

[28] = Inhibition of single PSAC in erythrocytes infected with leupeptin resistant-Plasmodium falciparum HB3-leuR1 cell attached patch clamp method; type: cell-based

C[C@@H]1CC[C@H]2[C@@H](C)C(=O)O[C@@H]3O[C@@]4(C)CC[C@@H]1[C@]32OO4 [ARTEMISININ]
IC50 (Plasmodium falciparum [1]): 8.36 nM
IC50 (Plasmodium falciparum [2]): 7.71 nM

CN(CC[C@H](N)CC(=O)N[C@H]1C=C[C@H](n2ccc(N)nc2=O)O[C@@H]1C(=O)O)C(=N)N [BLASTICIDIN_S]
IC50 (Plasmodium falciparum [3]): 430 nM
IC50 (Plasmodium falciparum [4]): 1150 nM

CC(C)C[C@H](NC(=O)[C@H]1O[C@@H]1C(=O)O)C(=O)NCCCCN=C(N)N [E-64]
IC50 (Plasmodium falciparum [3]): 3690 nM
IC50 (Plasmodium falciparum [4]): 5880 nM

CC(=O)N[C@@H](CC(C)C)C(=O)N[C@@H](CC(C)C)C(=O)N[C@H](C=O)CCCNC(=N)N [LEUPEPTIN]
inhibition [5]: Active
IC50 (Plasmodium falciparum [3]): 18000 nM
IC50 (Falcipain 2 [6]): 87 nM
growth inhibition (GI) (Plasmodium falciparum [7]): inactive
IC50 [8]: 87 nM
inhibition [9]: inactive
inhibition [10]: Active
Activity (Plasmodium falciparum [11]): inactive
Activity (Plasmodium falciparum [12]): inactive
Activity (Plasmodium falciparum [13]): Active
Activity [14]: inactive
IC50 (Plasmodium falciparum [4]): 74000 nM
inhibition [15]: inactive
IC50 [16]: 98 nM
IC50 (Falcipain 2 [17]): 98 nM
Activity [18]: Active
Activity [19]: inactive
Activity (Plasmodium falciparum [20]): inactive
Activity (Plasmodium falciparum [21]): Active
Activity (Plasmodium falciparum [22]): Active
inhibition [23]: Active
inhibition [24]: Active

CC(C)CC(=O)N[C@H](C(=O)N[C@H](C(=O)N[C@@H](CC(C)C)[C@@H](O)CC(=O)N[C@@H](C)C(=O)N[C@@H](CC(C)C)[C@@H](O)CC(=O)O)C(C)C)C(C)C [PEPSTATIN]
IC50 (Plasmodium falciparum [3]): 39200 nM
IC50 (Plasmodium falciparum [4]): 29400 nM

O=C(CCc1ccc(O)cc1)c1c(O)cc(O)cc1O[C@@H]1O[C@H](CO)[C@@H](O)[C@H](O)[C@H]1O [PHLORIZIN]
inhibition [25]: Active
inhibition [26]: inactive
IC50 [27]: 17000 nM
IC50 [28]: 340000 nM

C=C[C@H]1CN2CC[C@H]1C[C@H]2[C@H](O)c1ccnc2ccc(OC)cc12 [QUININE]
IC50 (Plasmodium falciparum [1]): 77.1 nM
IC50 (Plasmodium falciparum [2]): 74 nM
